The text below walks through data of ChEMBL document CHEMBL4808183, “Betulonic Acid Derivatives Interfering with Human Coronavirus 229E Replication via the nsp15 Endoribonuclease” (J Med Chem, 2021).

Series [1] has as its target Replicase polyprotein 1ab (Human coronavirus 229E) (UniProt P0C6X1). Description: Inhibition of nsp15 in Human coronavirus 229E infected in human embryonic lung fibroblast cells assessed as reduction in viral RNA synthesis at early stage of RNA synthesis at 6.3 uM treated 6 hrs post infection by RT-qPCR based time-of-addition assay. The series is classed as cell-based.

A short description of series [2]: Antiviral activity against Human coronavirus 229E infected in human embryonic lung fibroblast cells assessed as reduction in virus-induced cytopathic effect incubated for 5 days by MTS cell viability assay. Type of series: functional, cell-based. Conditions: 120 h. The method in brief: (§1)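 Confluent HEL cell cultures given serial compound dilutions together with HCoV-229E at MOI 100 and held 5 days at 35 °C. Virus-induced CPE was scored by microscopy. MTS reagent was then added and absorbance at 490 nm read 24 h later. EC50 was taken from the MTS or microscopic read-out and CC50 from MTS. SI = CC50/EC50, both by MTS. Mean ± SEM of three independent experiments.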
For orientation: Cytopathic effects are the visible damage that an infection or toxin causes in cultured cells.

Series [3] can be described thus: Antiviral activity against Human coronavirus 229E infected in human embryonic lung fibroblast cells assessed as reduction in virus-induced cytopathic effect incubated for 5 days by microscopy. The series is classed as functional, cell-based. The following applies: 120 h. The method in brief: as §1
The nature of series [4]: Cytotoxicity against mock-infected human embryonic lung fibroblast cells incubated for 5 days by MTS assay. Type of series: cell-based. Conditions: time 5 day. The procedure, abridged: as §1
For orientation: Formazan colour is commonly taken as a measure of viable cells.

A short description of series [5]: Selectivity index, ratio of CC50 for cytotoxicity against mock-infected human embryonic lung fibroblast cells incubated for 5 days by MTS assay to EC50 for antiviral activity against Human coronavirus 229E infected in human embryonic lung fibroblast cells assessed as reduction in virus-induced cytopathic effect incubated for 5 days by MTS cell viability assay. Type of series: toxicity, cell-based. The following applies: time 5 day, read-out: Ratio CC50/EC50. The method in brief: as §1

In another series the test system is SARS-CoV-2. Description: Antiviral activity against SARS-CoV-2 infected in eGFP expressing Vero E6 cells assessed as reduction in virus-induced cytopathic effect cells pretreated for 24 hrs measure after 4 days post infection by MTS cell viability assay. Type of series: functional, organism-based. The following applies: Severe acute respiratory syndrome coronavirus 2.

For series [6], the target named is Replicase polyprotein 1ab (Human coronavirus 229E) (UniProt P0C6X1). Description: Inhibition of nsp15 in Human coronavirus 229E infected in human embryonic lung fibroblast cells assessed as reduction in viral RNA synthesis at early stage of RNA synthesis at 15 uM treated 6 hrs post infection by RT-qPCR based time-of-addition assay. The series is classed as cell-based. The procedure, abridged: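 Confluent HEL cells infected with HCoV-229E (MOI 100). Compound at 15 μM was added at -0.5 to 8 h p.i. At 16 h p.i. cells were washed with ice-cold PBS and lysed on ice, then heated 10 min at 75 °C and DNase-treated. Viral RNA was measured by one-step RT-qPCR against the N gene, using a plasmid standard for absolute copies. Values are relative to the no-compound virus control, from two independent experiments.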
On the technique in general: Quantitative PCR measures a nucleic acid by following its amplification.

The subject of series [7] is Human immunodeficiency virus. Description: Antiviral activity against HIV. Type of series: functional, organism-based.
Series [8] concerns Herpes simplex virus unknown type. Description: Antiviral activity against Herpes simplex virus. The series is classed as functional.
The next series deals with Vaccinia virus. Description: Antiviral activity against Vaccinia virus. Type of series: functional, organism-based. The following applies: Orthopoxvirus vaccinia.
For the next series, the system named is Human adenovirus 2. Description: Antiviral activity against Adenovirus. Type of series: functional.
In series [9] the test system is Vesicular stomatitis virus. Description: Antiviral activity against Vesicular stomatitis virus. The series is classed as functional, organism-based.
Another series has as its system Coxsackievirus B4. Description: Antiviral activity against Coxsackie B4 virus. Type of series: functional, organism-based.
In series [10] the test system is Respiratory syncytial virus. Description: Antiviral activity against Respiratory syncytial virus. The series is classed as functional, organism-based.
Another series concerns Human respirovirus 3. Description: Antiviral activity against Parainfluenza-3 virus. The series is classed as functional, organism-based.
The subject of a further series is Reovirus sp. Description: Antiviral activity against Reovirus-1. Type of series: functional, organism-based.
The next series has as its system Sindbis virus. Description: Antiviral activity against Sindbis virus. Type of series: functional, organism-based.
The next series has as its system Punta Toro virus. Description: Antiviral activity against Punta Toro virus. Type of series: functional, organism-based.
The test system of a further series is Yellow fever virus. Description: Antiviral activity against Yellow fever virus. The series is classed as functional, organism-based.
Another series has as its system Influenza A virus. Description: Antiviral activity against Influenza virus. Type of series: functional.
The subject of series [11] is Fibroblast. Description: Inhibition of nsp15 K60R drug-resistant mutant in Human coronavirus 229E infected in human embryonic lung fibroblast cells assessed as reduction in virus yield. Type of series: cell-based. The procedure, abridged:
(§2)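 Virus yield assay in confluent HEL cells. Serial compound dilutions were added, and cells were infected at MOI 100 with wild-type, EndoU-deficient (H250A nsp15) or passage-selected (K60R or T66I nsp15) HCoV-229E. After 4 h at 35 °C, the inoculum was removed and compound re-added. Supernatant was lysed at 3 days p.i. and N-gene RNA copies measured by one-step RT-qPCR. Results are fold reduction versus the no-compound control, from three independent experiments.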

The test system of series [12] is Fibroblast. Description: Inhibition of nsp15 T66I drug-resistant mutant in Human coronavirus 229E infected in human embryonic lung fibroblast cells assessed as reduction in virus yield. The series is classed as cell-based. The method in brief:
as §2

Series [13] is described as follows: Antiviral activity against Human coronavirus 229E harboring reverse engineered EndoU-deficient H250A mutant infected in human embryonic lung fibroblast cells assessed as fold reduction in virus yield measured up to 40 uM. The series is classed as functional. The following applies: dose microM <=40. The procedure, abridged:
as §2

For series [14], the target named is Replicase polyprotein 1ab (Human coronavirus 229E) (UniProt P0C6X1). Description: Inhibition of nsp15 in wild type Human coronavirus 229E infected in human embryonic lung fibroblast cells assessed as reduction in virus yield. The series is classed as cell-based. The procedure, abridged:
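Confluent HEL cells (or semiconfluent 16HBE) with serial compound dilutions, infected with wild-type HCoV-229E at MOI 100. After 4 h at 35 °C the inoculum was removed and compound re-added. Supernatants were taken at 3 days p.i., lysed, and heated 10 min at 75 °C. Three independent experiments.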

As a reminder, the EC50 is the concentration needed to bring the measured effect to its halfway point. The CC50 is the concentration giving 50% cytotoxicity. The low end stands for greater toxicity to the cells, the high end for lower toxicity to the cells. The EC99 is the concentration needed for an effect of 99%.

Activity calls are given as the source filed them. The rule behind the calls is not given here.

Turning to `CO/C1=C\C(C)=C\[C@@H](C)[C@@H](O)[C@@H](C)C/C(C)=C/C=C/[C@H](OC)[C@@H]([C@@H](C)[C@@H](O)[C@H](C)[C@@]2(O)C[C@@H](O)[C@H](C)[C@@H](C(C)C)O2)OC1=O`, in series [1], the result was Active.

For `C=C(C)[C@@H]1CC[C@]2(C(=O)O)CC[C@]3(C)[C@H](CC[C@@H]4[C@@]5(C)Cc6nnn([C@@H](C)c7ccccc7)c6C(C)(C)[C@@H]5CC[C@]43C)[C@@H]12`, the EC50 in series [2] is 0.65 µM; in series [3] it was 0.6 µM. Further, the CC50 at 120 h in series [4] came out at 49 µM. In series [5], the selectivity ratio at 120 h was 76. Also, the result (in the series with SARS-CoV-2; in series [6]) was Active. For the same molecule, the outcome (in [7]; in series [8]; with Vaccinia virus; in the series on Human adenovirus 2; in series [9]; with Coxsackievirus B4) was inactive. Also, the outcome (in [10]; with Human respirovirus 3; with Reovirus sp.; with Sindbis virus; in the series with Punta Toro virus; in the series with Yellow fever virus) was inactive. The outcome in the series on Influenza A virus and with Fibroblast [12] was inactive. Besides, in the series with Fibroblast [11], the EC99 was determined as 2.9 µM. Also, the “fold change (FC)” value in series [13] was 23; in series [14] it was 1480.

`CC(C)[C@@H]1CC[C@]2(C(=O)O)CC[C@]3(C)[C@H](CC[C@@H]4[C@@]5(C)Cc6nnn([C@@H](C)c7ccccc7)c6C(C)(C)[C@@H]5CC[C@]43C)[C@@H]12`: the EC50 in [2] stood at 13 µM; in [3], 6.1 µM. In series [4], this molecule displayed a CC50 at 120 h greater than 99 µM. Besides, in [5], the selectivity ratio at 120 h was greater than 7.6. Further, in the series with SARS-CoV-2, the outcome was Active. The outcome (in series [7]; in [8]; in the series with Vaccinia virus; in the series with Human adenovirus 2; in [9]; in the series on Coxsackievirus B4) was inactive. The outcome (in [10]; in the series with Human respirovirus 3; with Reovirus sp.; in the series with Sindbis virus; in the series on Punta Toro virus; in the series on Yellow fever virus) was inactive. In addition, the outcome in the series with Influenza A virus was inactive.

As for `N#C[C@@]1(c2ccc3c(N)ncnn23)O[C@H](CO)[C@@H](O)[C@H]1O` [GS-441524], the concentration for a half-maximal effect (EC50) was 2.3 µM in series [2] and 3.2 µM in [3]. The molecule further returned a CC50 at 120 h in series [4] greater than 100 µM. Besides, in series [5], the selectivity ratio at 120 h is greater than 44. For the same molecule, the EC99 in the series with Fibroblast [11] is greater than 40 µM. For the same molecule, in the series with Fibroblast [12], the outcome was Active.

For the molecule `C=C(C)[C@@H]1CC[C@]2(C(=O)O)CC[C@]3(C)[C@H](CC[C@@H]4[C@@]5(C)Cc6nnn(Cc7cc(OC)cc(OC)c7)c6C(C)(C)[C@@H]5CC[C@]43C)[C@@H]12`, the EC50 in series [2] was 2.4 µM; in series [3], 1.6 µM. In addition, the half-maximal cytotoxic concentration (CC50) at 120 h in [4] is 17 µM. The selectivity ratio at 120 h in [5] worked out at 7. Moreover, the outcome (in series [7]; in [8]; in the series with Vaccinia virus; in the series with Human adenovirus 2; in series [9]; with Coxsackievirus B4) was inactive. For the same molecule, the outcome (in series [10]; in the series on Human respirovirus 3; in the series on Reovirus sp.; with Sindbis virus; in the series on Punta Toro virus; in the series on Yellow fever virus) was inactive. The outcome in the series on Influenza A virus was inactive.
